Consider 18 compounds from ChEMBL document CHEMBL3108700, “Designing anti-inflammatory drugs from parasitic worms: a synthetic small molecule analogue of the Acanthocheilonema viteae product ES-62 prevents development of collagen-induced arthritis” (J Med Chem, 2013).

In experiment [1] the target is T1, Toll-like receptor 9 (Mus musculus) (UniProt Q9EQU3).
T1 sequence (whole entry): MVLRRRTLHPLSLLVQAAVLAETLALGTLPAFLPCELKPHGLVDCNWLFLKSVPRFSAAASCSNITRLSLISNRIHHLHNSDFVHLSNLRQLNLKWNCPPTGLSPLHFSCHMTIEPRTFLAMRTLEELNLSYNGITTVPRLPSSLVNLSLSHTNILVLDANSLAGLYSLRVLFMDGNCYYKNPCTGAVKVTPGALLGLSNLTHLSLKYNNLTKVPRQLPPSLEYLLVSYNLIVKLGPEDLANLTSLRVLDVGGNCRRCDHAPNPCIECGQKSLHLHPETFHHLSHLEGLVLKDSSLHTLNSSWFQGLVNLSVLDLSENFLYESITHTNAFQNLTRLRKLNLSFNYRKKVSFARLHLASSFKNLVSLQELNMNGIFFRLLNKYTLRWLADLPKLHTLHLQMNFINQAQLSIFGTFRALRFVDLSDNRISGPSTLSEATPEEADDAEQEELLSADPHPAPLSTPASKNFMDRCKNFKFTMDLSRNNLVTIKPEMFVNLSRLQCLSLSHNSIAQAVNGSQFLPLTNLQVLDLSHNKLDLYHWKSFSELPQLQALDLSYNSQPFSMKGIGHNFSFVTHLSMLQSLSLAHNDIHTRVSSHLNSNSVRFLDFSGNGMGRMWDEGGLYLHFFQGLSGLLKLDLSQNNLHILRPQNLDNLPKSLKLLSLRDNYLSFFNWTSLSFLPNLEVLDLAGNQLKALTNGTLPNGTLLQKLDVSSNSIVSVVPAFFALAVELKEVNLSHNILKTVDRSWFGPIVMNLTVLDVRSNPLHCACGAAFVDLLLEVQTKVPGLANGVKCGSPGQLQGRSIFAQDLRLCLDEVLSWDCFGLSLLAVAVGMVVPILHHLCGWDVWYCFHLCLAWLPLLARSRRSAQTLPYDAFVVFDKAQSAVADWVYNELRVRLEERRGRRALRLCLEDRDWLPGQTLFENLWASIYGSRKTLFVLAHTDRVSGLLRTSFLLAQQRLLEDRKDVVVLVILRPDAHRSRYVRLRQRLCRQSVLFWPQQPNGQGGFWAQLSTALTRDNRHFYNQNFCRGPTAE
Put plainly: Inhibition of TLR9 in BALB/c mouse BMDM assessed as downregulation of CpG-stimulated IL-6 level at 5 ug/ml preincubated for 18 hrs followed by CpG challenge measured after 24 hrs by ELISA relative to control. Put shortly: (§1)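 BALB/c male bone marrow macrophages were differentiated 7 days with L929 supernatant (≥99% CD11b+/F4/80+). Cells were plated at 2 × 10^5/well in triplicate, rested overnight, and given compounds at 5 μg/mL for 18 h. They were then stimulated with 100 ng/mL S. minnesota LPS, 10 ng/mL Pam3CSK4 (BLP) or 0.01 μM CpG for 24 h. Supernatant IL-12p40 and IL-6 were measured by ELISA (sensitivity 16 pg/mL).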
On the technique in general: An ELISA detects its analyte on a solid surface through an enzyme-linked reagent.

Experiment [2] has as its target T1, Toll-like receptor 9 (Mus musculus). The experiment in a line: Inhibition of TLR9 in BALB/c mouse BMDM assessed as downregulation of CpG-stimulated IL-12p40 level at 5 ug/ml preincubated for 18 hrs followed by CpG challenge measured after 24 hrs by ELISA relative to control. Put shortly:
as §1

Experiment [3] addresses T2, TLR2/TLR6 (Mus musculus) (UniProt Q9QUN7+Q9EPW9). The experiment in a line: Inhibition of TLR2/6 in BALB/c mouse BMDM assessed as downregulation of BLP-stimulated IL-6 level at 5 ug/ml preincubated for 18 hrs followed by BLP challenge measured after 24 hrs by ELISA relative to control. Type of experiment: protein-complex assay. In short, it runs like this:
as §1

Experiment [4] has as its target T2, TLR2/TLR6 (Mus musculus). Put plainly: Inhibition of TLR2/6 in BALB/c mouse BMDM assessed as downregulation of BLP-stimulated IL-12p40 level at 5 ug/ml preincubated for 18 hrs followed by BLP challenge measured after 24 hrs by ELISA relative to control. The format is protein-complex assay. In short, it runs like this:
as §1

Experiment [5] addresses T3, Toll-like receptor 4 (Mus musculus) (UniProt Q9QUK6).
T3 sequence (whole entry): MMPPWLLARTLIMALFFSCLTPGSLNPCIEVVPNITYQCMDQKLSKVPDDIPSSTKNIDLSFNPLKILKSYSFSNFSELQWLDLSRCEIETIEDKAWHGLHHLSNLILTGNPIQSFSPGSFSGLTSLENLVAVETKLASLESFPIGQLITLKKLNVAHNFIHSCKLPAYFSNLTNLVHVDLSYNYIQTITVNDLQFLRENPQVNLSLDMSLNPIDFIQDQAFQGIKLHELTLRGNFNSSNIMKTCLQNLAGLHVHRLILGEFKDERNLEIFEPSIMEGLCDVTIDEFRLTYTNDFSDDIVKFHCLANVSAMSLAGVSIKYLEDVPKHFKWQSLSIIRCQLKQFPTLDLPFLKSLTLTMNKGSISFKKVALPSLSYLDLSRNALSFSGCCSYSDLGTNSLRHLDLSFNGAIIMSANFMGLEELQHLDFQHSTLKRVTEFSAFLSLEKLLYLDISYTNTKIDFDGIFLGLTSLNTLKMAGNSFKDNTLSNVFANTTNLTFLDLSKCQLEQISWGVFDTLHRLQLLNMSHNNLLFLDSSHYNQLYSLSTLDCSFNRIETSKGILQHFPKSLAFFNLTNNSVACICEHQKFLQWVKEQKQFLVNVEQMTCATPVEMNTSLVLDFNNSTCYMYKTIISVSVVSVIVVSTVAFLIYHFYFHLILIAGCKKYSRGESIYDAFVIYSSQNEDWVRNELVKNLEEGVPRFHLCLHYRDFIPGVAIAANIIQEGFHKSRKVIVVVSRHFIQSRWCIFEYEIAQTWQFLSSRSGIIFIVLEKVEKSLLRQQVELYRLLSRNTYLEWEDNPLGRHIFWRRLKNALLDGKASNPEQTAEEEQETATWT
Put plainly: Inhibition of TLR4 in BALB/c mouse BMDM assessed as downregulation of LPS-stimulated IL-6 level at 5 ug/ml preincubated for 18 hrs followed by LPS challenge measured after 24 hrs by ELISA relative to control. Put shortly: as §1

The target in experiment [6] is T3, Toll-like receptor 4 (Mus musculus). The experiment in a line: Inhibition of TLR4 in BALB/c mouse BMDM assessed as downregulation of LPS-stimulated IL-12p40 level at 5 ug/ml preincubated for 18 hrs followed by LPS challenge measured after 24 hrs by ELISA relative to control. Put shortly:
as §1

Active and inactive are the calls of the source. The rule behind the calls is not given here.

For the compound `O=S(=O)(Cc1ccc(Br)cc1)NCCN1CCOCC1`, the inhibition entry (in experiment [1]; in experiment [2]; on TLR2/TLR6 (Mus musculus) [3]; on TLR2/TLR6 (Mus musculus) [4]; in experiment [5]; in experiment [6]) was “inactive” throughout.
With `CN(C)CCNS(=O)(=O)Cc1ccccc1`, the inhibition result (in experiment [1]; in experiment [2]; at TLR2/TLR6 (Mus musculus) [3]; at TLR2/TLR6 (Mus musculus) [4]; in experiment [5]; in experiment [6]) was “inactive” in each case.
Take `O=S(=O)(CCN1CCOCC1)Cc1cccc(F)c1`: the inhibition entry (in experiment [1]; in experiment [2]; on TLR2/TLR6 (Mus musculus) [3]; on TLR2/TLR6 (Mus musculus) [4]; in experiment [5]; in experiment [6]) was “inactive” in each case.
For the compound `CN(C)CCS(=O)(=O)Nc1ccc(F)cc1`, the inhibition result (in experiment [1]; in experiment [2]; at TLR2/TLR6 (Mus musculus) [3]; on TLR2/TLR6 (Mus musculus) [4]; in experiment [5]) was “inactive” throughout. Also, the inhibition result in experiment [6] is “Active”.
With `Cc1ccc(CS(=O)(=O)CCCN2CCCC2)cc1`, the inhibition result (in experiment [1]; in experiment [2]; on TLR2/TLR6 (Mus musculus) [3]; on TLR2/TLR6 (Mus musculus) [4]; in experiment [5]; in experiment [6]) was “inactive” each time.
Consider `O=S(=O)(Cc1ccc(F)cc1)NCCN1CCOCC1`, for which the inhibition entry (in experiment [1]; in experiment [2]; at TLR2/TLR6 (Mus musculus) [3]; on TLR2/TLR6 (Mus musculus) [4]; in experiment [5]; in experiment [6]) was “inactive” in each case.
Regarding `O=S(=O)(CCN1CCCC1)NCc1ccc(Br)cc1`, the inhibition entry (in experiment [1]; in experiment [2]; at TLR2/TLR6 (Mus musculus) [3]; on TLR2/TLR6 (Mus musculus) [4]; in experiment [5]; in experiment [6]) was “inactive” throughout.
`O=S(=O)(CCN1CCCC1)c1ccccc1`: the inhibition entry (in experiment [1]; in experiment [2]; on TLR2/TLR6 (Mus musculus) [3]; in experiment [5]; in experiment [6]) was “inactive” in each case. For the same compound, the inhibition result at TLR2/TLR6 (Mus musculus) [4] was “Active”.
Turning to `COc1cccc(C(=O)NCCN2CCCC2)c1`, the inhibition entry (in experiment [1]; on TLR2/TLR6 (Mus musculus) [4]; in experiment [6]) was “Active” in each case. For the same compound, the inhibition entry (in experiment [2]; at TLR2/TLR6 (Mus musculus) [3]; in experiment [5]) was “inactive” in each case.
Take `O=C(Cc1ccccc1)NCCN1CCCC1`: the inhibition result (in experiment [1]; in experiment [2]; on TLR2/TLR6 (Mus musculus) [3]; in experiment [5]; in experiment [6]) was “Active” each time. For the same compound, the inhibition entry on TLR2/TLR6 (Mus musculus) [4] was “inactive”.
For `O=C(Cc1ccccc1)NCCN1CCOCC1`, the inhibition entry in experiment [1], in experiment [2] and in experiment [6] was “Active” each time. The inhibition result (at TLR2/TLR6 (Mus musculus) [3]; on TLR2/TLR6 (Mus musculus) [4]; in experiment [5]) was “inactive” throughout.
In the case of `CN(C)CCS(=O)(=O)Cc1cccc(F)c1`, the inhibition result (in experiment [1]; in experiment [2]; on TLR2/TLR6 (Mus musculus) [3]; at TLR2/TLR6 (Mus musculus) [4]; in experiment [5]; in experiment [6]) was “inactive” each time.
`CC(C)NCCS(=O)(=O)c1ccccc1`: the inhibition result (in experiment [1]; in experiment [2]; on TLR2/TLR6 (Mus musculus) [3]; in experiment [5]; in experiment [6]) was “inactive” each time. Moreover, on TLR2/TLR6 (Mus musculus) [4], the inhibition entry is “Active”.
For `COc1ccc2c(CS(=O)(=O)NCCN(C)C)cc(=O)oc2c1`, the inhibition result (in experiment [1]; in experiment [2]; at TLR2/TLR6 (Mus musculus) [3]; in experiment [5]) was “inactive” each time. The inhibition result (on TLR2/TLR6 (Mus musculus) [4]; in experiment [6]) was “Active” in each case.
As to `O=S(=O)(Cc1ccccc1)NCCN1CCCC1`, the inhibition entry (in experiment [1]; in experiment [2]; at TLR2/TLR6 (Mus musculus) [3]; on TLR2/TLR6 (Mus musculus) [4]; in experiment [5]; in experiment [6]) was “inactive” throughout.
Take `CN(C)CCN(C)CCS(=O)(=O)Nc1ccc(F)cc1`: the inhibition result (in experiment [1]; in experiment [2]; at TLR2/TLR6 (Mus musculus) [3]; at TLR2/TLR6 (Mus musculus) [4]; in experiment [5]) was “inactive” throughout. Moreover, in experiment [6], the inhibition entry is “Active”.
Take `O=S(=O)(CCN1CCCC1)Cc1ccc(Br)cc1`: the inhibition entry (in experiment [1]; in experiment [2]; at TLR2/TLR6 (Mus musculus) [3]; at TLR2/TLR6 (Mus musculus) [4]; in experiment [5]) was “inactive” each time. The inhibition result in experiment [6] is “Active”.
For the compound `CN(C)CCN(C)CCS(=O)(=O)NCc1ccc(Br)cc1`, the inhibition result (in experiment [1]; on TLR2/TLR6 (Mus musculus) [4]; in experiment [5]) was “inactive” throughout. Besides, the inhibition result (in experiment [2]; on TLR2/TLR6 (Mus musculus) [3]; in experiment [6]) was “Active” throughout.
